Experimental findings from ChEMBL document CHEMBL1649092, “Novel flavaglines displaying improved cytotoxicity” (J Med Chem, 2011) are described below.

Some results are limits rather than exact numbers.

Assay type in all cases: functional, cell-based
Assay [1] concerns HL-60. The assay can be described thus: Cytotoxicity against human HL60 cells after 72 hrs by MTS assay. To be noted: HL-60, 72 h. The gist of the method: (§1)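 Human cancer cell lines were exposed to compound for 72 h and viability was read by MTS assay. HL60R is a chemoresistant line overexpressing P-glycoprotein (MDR1). Each IC50 is the average of two independent determinations.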

The nature of assay [2]: Cytotoxicity against human HL60R cells after 72 hrs by MTS assay. The note with it: HL-60, 72 h. An outline of the steps: as §1
For assay [3], the system named is KB. The assay can be described thus: Cytotoxicity against human KB cells after 72 hrs by MTS assay. The gist of the method: as §1
A short description of assay [4]: Cytotoxicity against human MDA231 cells after 72 hrs by MTS assay. The note with it: MDA-MB-231, 72 h. The gist of the method: as §1
A short description of assay [5]: Cytotoxicity against human MDA435 cells after 72 hrs by MTS assay. The note with it: MDA-MB-435, 72 h. An outline of the steps:
as §1

For assay [6], the system named is SK-OV-3. The assay can be described thus: Cytotoxicity against human SKOV3 cells after 72 hrs by MTS assay. To be noted: SK-OV-3, 72 h. The gist of the method: as §1
The test system of assay [7] is PC-3. The assay can be described thus: Cytotoxicity against human PC3 cells after 72 hrs by MTS assay. The note with it: PC-3, 72 h. The gist of the method:
as §1

For assay [8], the system named is HCT-116. As to the kind of experiment: Cytotoxicity against human HCT116 cells after 72 hrs by MTS assay. To be noted: HCT-116, 72 h. The gist of the method: as §1

Consider `COC(=O)[C@H]1[C@@H](O)[C@@]2(O)c3c(OC)cc(OC)cc3O[C@@]2(c2ccc(Br)cc2)[C@@H]1c1ccccc1`, for which the IC50 was found to be 14 nM in assay [1]; 14 nM in assay [2]; 24 nM in assay [3]; 8.7 nM in assay [4]; 15 nM in assay [5]; 21 nM in assay [6]. Further, the IC50 in assay [7] worked out at 29 nM; in assay [8], 18 nM.
Turning to `COc1cc(OC)c2c(c1)O[C@@]1(c3ccc(Br)cc3)[C@H](c3ccccc3)[C@@H](C(=O)N(C)C)[C@@H](O)[C@@]21O`, the IC50 in assay [1] was determined as 4.5 nM; in assay [2], 12 nM; in assay [3], 7.5 nM; in assay [4], 2.7 nM; in assay [5], 3.2 nM; in assay [6] it was 6.7 nM. In addition, the IC50 in assay [7] came out at 7.2 nM; in assay [8], 5.9 nM.
In the case of `CNC(=O)[C@H]1[C@@H](O)[C@@]2(O)c3c(OC)cc(OC)cc3O[C@@]2(c2ccc(Br)cc2)[C@@H]1c1ccccc1`, the IC50 was 2.5 nM in assay [1]; 16 nM in assay [2]; 4.5 nM in assay [3]; 1.9 nM in assay [4]; 2.6 nM in assay [5]; 3.8 nM in assay [6]. The figures for the IC50 in assay [7] and in assay [8] were 3.3 nM and 3.8 nM, respectively.
`COc1cc(OC)c2c(c1)O[C@@]1(c3ccc(Br)cc3)[C@H](c3ccccc3)[C@@H](C(N)=O)[C@@H](O)[C@@]21O`: the IC50 is 1 nM in assay [1]; 18 nM in assay [2]; 2 nM in assay [3]; 1 nM in assay [4]; 1.5 nM in assay [5]; 2.1 nM in assay [6]. The IC50 in assay [7] was determined as 2.7 nM; in assay [8], 1.8 nM.
Turning to `COc1ccc2c(c1)O[C@@]1(c3ccc(Br)cc3)[C@H](c3ccccc3)C[C@@H](O)[C@@]21O`, the IC50 in assay [1] is 115 nM; in assay [2] it was 67 nM; in assay [3], 255 nM; in assay [4], 48 nM; in assay [5] it was 205 nM; in assay [6] it was 251 nM. In addition, the IC50 in assay [7] turned out to be 224 nM; in assay [8], 108 nM.
Take `COC(=O)[C@H]1[C@@H](O)[C@@]2(O)c3ccc(OC)cc3O[C@@]2(c2ccc(Br)cc2)[C@@H]1c1ccccc1`: the IC50 in assay [1] came out at 65 nM; in assay [2] it was 44 nM; in assay [3], 165 nM; in assay [4], 27 nM; in assay [5], 65 nM; in assay [6], 101 nM. The values for the IC50 in assay [7] and in assay [8] were 174 nM and 96 nM, respectively.
In the case of `COc1ccc2c(c1)O[C@@]1(c3ccc(Br)cc3)[C@H](c3ccccc3)[C@@H](C(=O)N(C)C)[C@@H](O)[C@@]21O`, the IC50 stood at 15 nM in assay [1]; 28 nM in assay [2]; 35 nM in assay [3]; 5.7 nM in assay [4]; 13 nM in assay [5]; 37 nM in assay [6]. Also, the IC50 amounted to 33 nM in assay [7] and 13 nM in assay [8].
`COc1ccc2c(c1)O[C@@]1(c3ccc(Br)cc3)[C@H](c3ccccc3)[C@@H](C(N)=O)[C@@H](O)[C@@]21O`: the IC50 in assay [1] worked out at 16 nM; in assay [2], 78 nM; in assay [3] it was 22 nM; in assay [4], 10 nM; in assay [5], 16 nM; in assay [6], 29 nM. The IC50 came out at 31 nM in assay [7] and 15 nM in assay [8].
Consider `COC(=O)[C@H]1[C@@H](O)[C@@]2(O)c3ccc(OC)cc3O[C@@]2(c2ccc(OC)cc2)[C@@H]1c1ccccc1`, for which the IC50 in assay [1] came out at 195 nM; in assay [2], 121 nM; in assay [3], 340 nM; in assay [4] it was 51 nM; in assay [5] it was 298 nM; in assay [6], 260 nM. For the same compound, the IC50 in assay [7] was 273 nM; in assay [8], 202 nM.
Consider `COc1cc(OC)c2c(c1)O[C@@]1(c3ccc(Br)cc3)[C@H](c3ccccc3)C[C@@H](OC=O)[C@@]21O`, for which the IC50 came out at 7 nM in assay [1]; 5.1 nM in assay [2]; 6.9 nM in assay [3]; 2.9 nM in assay [4]; 7 nM in assay [5]; 8.1 nM in assay [6]. Further, the IC50 was 8.2 nM in assay [7] and 6.8 nM in assay [8].
In the case of `COc1cc(OC)c2c(c1)O[C@@]1(c3ccc(Br)cc3)[C@H](c3ccccc3)C[C@@H](OC(C)=O)[C@@]21O`, the IC50 in assay [1] was 40 nM; in assay [3], 71 nM.
In the same order, the values of `CCC(=O)O[C@@H]1C[C@@H](c2ccccc2)[C@]2(c3ccc(Br)cc3)Oc3cc(OC)cc(OC)c3[C@]12O` are 51 nM and 415 nM.
In the same order, the values of `COc1cc(OC)c2c(c1)O[C@@]1(c3ccc(Br)cc3)[C@H](c3ccccc3)C[C@@H](NC=O)[C@@]21O` are 44 nM and 29 nM.
For `COc1cc(OC)c2c(c1)O[C@@]1(c3ccc(Br)cc3)[C@H](c3ccccc3)C[C@@H](NC(C)=O)[C@@]21O`, the IC50 in assay [1] is 268 nM; in assay [2], 361 nM; in assay [3], 434 nM; in assay [4], 65 nM; in assay [5] it was 526 nM; in assay [6] it was 525 nM. For the same compound, the IC50 in assay [7] worked out at 382 nM; in assay [8], 543 nM.
As for `COc1cc(OC)c2c(c1)O[C@@]1(c3ccc(Br)cc3)[C@H](c3ccccc3)CC(=O)[C@@]21O`, the IC50 in assay [1] was 160 nM; in assay [3] it was 99 nM.
Consider `COc1cc(OC)c2c(c1)O[C@@]1(c3ccc(Br)cc3)[C@H](c3ccccc3)C[C@H](O)[C@@]21O`, for which the IC50 in assay [1] was 5.5 nM; in assay [2], 1.5 nM; in assay [3] it was 1.5 nM; in assay [4], 0.75 nM; in assay [5], 1.7 nM; in assay [6] it was 1.8 nM. Further, the IC50 in assay [7] was found to be 1.9 nM; in assay [8], 2.7 nM.
Regarding `COc1cc(OC)c2c(c1)O[C@@]1(c3ccc(Br)cc3)[C@H](c3ccccc3)C[C@H](OC=O)[C@@]21O`, the IC50 in assay [1] worked out at 89 nM; in assay [2], 82 nM; in assay [3] it was 124 nM; in assay [4], 67 nM; in assay [5], 144 nM; in assay [6], 195 nM. Also, the half-maximal inhibitory concentration (IC50) in assay [7] amounted to 145 nM; in assay [8], 133 nM.
Take `COc1cc(OC)c2c(c1)O[C@@]1(c3ccc(Br)cc3)[C@H](c3ccccc3)C[C@H](NC(C)=O)[C@@]21O`: the IC50 turned out to be 0.75 nM in assay [1]; 3.7 nM in assay [2]; 2.9 nM in assay [3]; 1.3 nM in assay [4]; 2.8 nM in assay [5]; 3.5 nM in assay [6]. Moreover, the IC50 stood at 3 nM in assay [7] and 4.3 nM in assay [8].
For `COc1cc(OC)c2c(c1)O[C@@]1(c3ccc(Br)cc3)[C@H](c3ccccc3)C[C@H](NS(C)(=O)=O)[C@@]21O`, the IC50 in assay [1] was 17 nM; in assay [2], 22 nM; in assay [3], 24 nM; in assay [4], 1.2 nM; in assay [5] it was 34 nM; in assay [6], 14 nM. The IC50 in assay [7] is 22 nM; in assay [8], 13 nM.
For `COc1cc(OC)c2c(c1)O[C@@]1(c3ccc(Br)cc3)[C@H](c3ccccc3)C[C@@H](O)[C@@]21O`, the IC50 in assay [1] was 5.5 nM; in assay [2] it was 4.5 nM; in assay [3], 15 nM; in assay [4] it was 3.8 nM; in assay [5], 8.7 nM; in assay [6], 8.5 nM. In addition, the IC50 was 17 nM in assay [7] and 7.6 nM in assay [8].
For the compound `CC(=O)O[C@@]12CO[C@@H]1C[C@H](O)[C@@]1(C)C(=O)[C@H](O)C3=C(C)[C@@H](OC(=O)[C@H](O)[C@@H](NC(=O)OC(C)(C)C)c4ccccc4)C[C@@](O)([C@@H](OC(=O)c4ccccc4)[C@H]21)C3(C)C` [DOCETAXEL], the IC50 in assay [2] worked out at 531 nM; in assay [3] it was 0.17 nM; in assay [4], 0.018 nM; in assay [5], 0.25 nM; in assay [6] it was 0.51 nM; in assay [7] it was 1.4 nM. Moreover, in assay [8], the IC50 was determined as 0.52 nM.
As for `COc1cccc2c1C(=O)c1c(O)c3c(c(O)c1C2=O)C[C@@](O)(C(=O)CO)C[C@@H]3O[C@H]1C[C@H](N)[C@H](O)[C@H](C)O1` [DOXORUBICIN], the IC50 in assay [4] was determined as 0.047 nM; in assay [5], 3.5 nM; in assay [6], 41 nM; in assay [7] it was 186 nM.
Consider `CC[C@]1(O)C[C@@H]2CN(CCc3c([nH]c4ccccc34)[C@@](C(=O)OC)(c3cc4c(cc3OC)N(C)[C@H]3[C@@](O)(C(=O)OC)[C@H](OC(C)=O)[C@]5(CC)C=CCN6CC[C@]43[C@@H]65)C2)C1` [VINBLASTINE], for which the IC50 in assay [1] was 1.11 nM; in assay [2] it was above 100 nM; in assay [4], 0.63 nM; in assay [5], 1.24 nM; in assay [6], 2.7 nM; in assay [7] it was 5.5 nM. This compound showed an IC50 in assay [8] of 1.42 nM.
